This note sets out measurements from paper PMC7818638 (ACS Omega, 2021).

Converted amounts (≈) assume the structure as drawn.

For one data set, the system named is HepG2. As to the kind of experiment: Antiproliferative. It counts as cell-based. Particulars: Homo sapiens, HepG2, read-out: HepG2 IC50 ± SD. A digest of the protocol: (§1)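 Test compounds are screened by MTT assay against human hepatoblastoma HepG2 cells and murine BALB/3T3 fibroblasts, with doxorubicin as the reference drug. Dose–response curves are plotted from the results. IC50 is taken as the concentration needed to kill half the cell population. Values are the mean of three independent experiments.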

Data set [1] has as its system BALB/3T3 (murine fibroblast). As to the kind of experiment: Cytotoxicity toward normal cell line BALB/3T3, MTT assay. It counts as cell-based. Particulars: for toxicity on the normal cell line (BALAB/3T3): statement in words; for IC50: Mus musculus, BALB/3T3, read-out: BALAB/3T3 IC50 ± SD. A digest of the protocol:
as §1

Turning to `Cc1c(-c2cc(-c3ccco3)c(C#N)c(N)n2)nnn1-c1ccc(Br)cc1` [Compound 9, 2-Amino-6-(1-(4-bromophenyl)-5-methyl-1H-1,2,3-triazol-4-yl)-4-(furan-2-yl)nicotinonitrile], the IC50 with HepG2 was determined as 11.15 ± 0.01 µg/mL (≈ 26.5 µM). On the same count and under the same terms, in the case of `COc1cc(-c2cc(-c3nnn(-c4ccc(Br)cc4)c3C)nc(N)c2C#N)ccc1O` [Compound 8, 2-Amino-6-(1-(4-bromophenyl)-5-methyl-1H-1,2,3-triazol-4-yl)-4-(4-hydroxy-3-methoxyphenyl)nicotinonitrile] it was 9.65 ± 0.37 µg/mL (≈ 20.2 µM). Consider `Cc1c(-c2cc(-c3cn(-c4ccccc4)nc3-c3nnn(-c4ccc(Br)cc4)c3C)c(C#N)c(N)n2)nnn1-c1ccc(Br)cc1` [Compound 6, 2-Amino-6-(1-(4-bromophenyl)-5-methyl-1H-1,2,3-triazol-4-yl)-4-(3-(1-(4-bromophenyl)-5-methyl-1H-1,2,3-triazol-4-yl)-1-phenyl-1H-pyrazol-4-yl)nicotinonitrile], for which, in the data set with HepG2, the IC50 amounted to 0.64 ± 0.14 µg/mL (≈ 0.873 µM). In data set [1], the “toxicity on the normal cell line (BALAB/3T3)” value is recorded as “no toxicity”. On to `CCOC(=O)c1c(-c2ccc(O)c(OC)c2)cc(-c2nnn(-c3ccc(Br)cc3)c2C)nc1N` [Compound 15, Ethyl 2-Amino-6-(1-(4-bromophenyl)-5-methyl-1H-1,2,3-triazol-4-yl)-4-(4-hydroxy-3-methoxyphenyl)nicotinate], for which the results for the IC50 (in the data set on HepG2; in data set [1]) were 11.3 ± 0.95 µg/mL (≈ 21.6 µM) and 18.3 ± 1.81 µg/mL (≈ 35 µM), respectively. The like results for `CCOC(=O)c1c(-c2ccccc2)cc(-c2nnn(-c3ccc(Br)cc3)c2C)nc1N` [Compound 10, Ethyl 2-Amino-6-(1-(4-bromophenyl)-5-methyl-1H-1,2,3-triazol-4-yl)-4-phenylnicotinate] were, in that order, 23.2 ± 0.45 µg/mL (≈ 48.6 µM) and 76.72 ± 0.24 µg/mL (≈ 160 µM). Take `CCOC(=O)c1c(-c2ccco2)cc(-c2nnn(-c3ccc(Br)cc3)c2C)nc1N` [Compound 16, Ethyl 2-Amino-6-(1-(4-bromophenyl)-5-methyl-1H-1,2,3-triazol-4-yl)-4-(furan-2-yl)nicotinate]: the IC50 in the data set on HepG2 was 13.24 ± 0.12 µg/mL (≈ 28.3 µM). On the same count and under the same terms, to `Cc1c(-c2cc(-c3ccccc3)c(C#N)c(N)n2)nnn1-c1ccc(Br)cc1` [Compound 3, 2-Amino-6-(1-(4-bromophenyl)-5-methyl-1H-1,2,3-triazol-4-yl)-4-phenylnicotinonitrile] belongs 17.2 ± 0.83 µg/mL (≈ 40 µM). `Cc1c(-c2cc(-c3cn(-c4ccccc4)nc3-c3nnn(-c4cccc([N+](=O)[O-])c4)c3C)c(C#N)c(N)n2)nnn1-c1ccc(Br)cc1` [Compound 7, 2-Amino-6-(1-(4-bromophenyl)-5-methyl-1H-1,2,3-triazol-4-yl)-4-(3-(5-methyl-1-(3-nitrophenyl)-1H-1,2,3-triazol-4-yl)-1-phenyl-1H-pyrazol-4-yl)nicotinonitrile]: the IC50 with HepG2 was 1.08 ± 0.94 µg/mL (≈ 1.54 µM). Further, the “toxicity on the normal cell line (BALAB/3T3)” value in data set [1] is given as “no toxicity”. As for `COc1cccc2c1C(=O)c1c(O)c3c(c(O)c1C2=O)C[C@@](O)(C(=O)CO)C[C@@H]3O[C@H]1C[C@H](N)[C@H](O)[C@H](C)O1` [doxorubicin, reference compound], in the data set with HepG2, the IC50 was found to be 3.56 ± 0.46 µg/mL (≈ 6.55 µM). With `CCOC(=O)c1c(-c2ccc(OC)cc2)cc(-c2nnn(-c3ccc(Br)cc3)c2C)nc1N` [Compound 11, Ethyl 2-Amino-6-(1-(4-bromophenyl)-5-methyl-1H-1,2,3-triazol-4-yl)-4-(4-methoxyphenyl)nicotinate], the IC50 in the data set on HepG2 was 16.7 ± 0.83 µg/mL (≈ 32.8 µM).

`CCOC(=O)c1c(-c2cn(-c3ccccc3)nc2-c2nnn(-c3cccc([N+](=O)[O-])c3)c2C)cc(-c2nnn(-c3ccc(Br)cc3)c2C)nc1N` [Compound 14, Ethyl 2-Amino-6-(1-(4-bromophenyl)-5-methyl-1H-1,2,3-triazol-4-yl)-4-(3-(5-methyl-1-(3-nitrophenyl)-1H-1,2,3-triazol-4-yl)-1-phenyl-1H-pyrazol-4-yl)nicotinate]: the IC50 in the data set on HepG2 turned out to be 9.54 ± 0.05 µg/mL (≈ 12.8 µM).

For the compound `CCOC(=O)c1c(-c2cn(-c3ccccc3)nc2-c2nnn(-c3ccc(Br)cc3)c2C)cc(-c2nnn(-c3ccc(Br)cc3)c2C)nc1N` [Compound 13, Ethyl 2-Amino-6-(1-(4-bromophenyl)-5-methyl-1H-1,2,3-triazol-4-yl)-4-(3-(1-(4-bromophenyl)-5-methyl-1H-1,2,3-triazol-4-yl)-1-phenyl-1H-pyrazol-4-yl)nicotinate], the results for the IC50 (in the data set on HepG2; in data set [1]) were 6.24 ± 0.71 µg/mL (≈ 8 µM) and 61.24 ± 0.21 µg/mL (≈ 78.5 µM), respectively.
